This is an account of results in ChEMBL document CHEMBL4229344 (Eur J Med Chem, 2018).

Molecules are shown by their SMILES.

Data set [1] concerns Tyrosine-protein kinase ABL1 (Homo sapiens), P00519 [F317L]. As to the kind of experiment: Binding affinity to human non-phosphorylated ABL1 F317L mutant (S229 to K512 residues) expressed in mammalian expression system assessed as residual binding level at 1 uM by Kinomescan method relative to control. The method in brief:
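Kinome-wide single-concentration binding screen (KINOMEscan) at 1 μM against a panel of 468 purified kinases and mutants. Read-out is relative binding of each kinase compared with control. Selectivity across the panel was summarised as an S(10) score.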

Data set [2] concerns the target Tyrosine-protein kinase receptor UFO (Homo sapiens) (UniProt P30530). The experiment in a line: Binding affinity to wild-type human partial length AXL (R497 to Y821 residues) expressed in bacterial expression system assessed as residual binding level at 1 uM by Kinomescan method relative to control. The method in brief: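 Single-concentration KINOMEscan (DiscoverX) binding screen at 1 μM against a panel of 468 purified kinases and mutants. The read-out is binding relative to control.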

The target of data set [3] is Cyclin-dependent kinase 4/cyclin D1 (Homo sapiens) (UniProt P11802+P24385). As to the kind of experiment: Binding affinity to wild-type human full length CDK4/cyclinD1 (M1 to E303 residues) expressed in mammalian expression system assessed as residual binding level at 1 uM by Kinomescan method relative to control. Summed up:
(§1)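 Single-concentration (1 μM) competition-binding screen run by KINOMEscan against a panel of 468 purified kinases and mutants. The read-out is the relative binding activity of the test compound to each kinase.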

Data set [4] concerns the target Macrophage colony-stimulating factor 1 receptor (Homo sapiens) (UniProt P07333). As to the kind of experiment: Binding affinity to wild-type human partial length autoinhibited CSF1R (Y538 to S939 residues) expressed in mammalian expression system assessed as residual binding level at 1 uM by Kinomescan method relative to control.
The target in data set [5] is Casein kinase I isoform gamma-1 (Homo sapiens) (UniProt Q9HCP0). As to the kind of experiment: Binding affinity to wild-type human partial length CSNK1G1 (T15 to S353 residues) expressed in bacterial expression system assessed as residual binding level at 1 uM by Kinomescan method relative to control.
The test system of data set [6] is eIF-2-alpha kinase GCN2 (Homo sapiens), Q9P2K8 [S808G]. The experiment in a line: Binding affinity to wild-type human partial length GCN2 kinase domain 2 (R585 to T1018 residues) S808G mutant expressed in bacterial expression system assessed as residual binding level at 1 uM by Kinomescan method relative to control.
In data set [7] the target is Inhibitor of nuclear factor kappa-B kinase subunit beta (Homo sapiens) (UniProt O14920). The experiment in a line: Binding affinity to wild-type human full length IKK-beta (M1 to S756 residues) expressed in mammalian expression system assessed as residual binding level at 1 uM by Kinomescan method relative to control. The method in brief: as §1
Data set [8] deals with Interleukin-1 receptor-associated kinase 3 (Homo sapiens) (UniProt Q9Y616). As to the kind of experiment: Binding affinity to wild-type human partial length IRAK3 (V147 to E596 residues) expressed in bacterial expression system assessed as residual binding level at 1 uM by Kinomescan method relative to control.
Data set [9] concerns the target Mitogen-activated protein kinase kinase kinase 13 (Homo sapiens) (UniProt O43283). The experiment in a line: Binding affinity to wild-type human full length LZK (M1 to W966 residues) expressed in mammalian expression system assessed as residual binding level at 1 uM by Kinomescan method relative to control. Summed up:
as §1

Data set [10] has as its target Mitogen-activated protein kinase kinase kinase 3 (Homo sapiens) (UniProt Q99759). As to the kind of experiment: Binding affinity to wild-type human partial length MAP3K3 (E320 to Y626 residues) expressed in mammalian expression system assessed as residual binding level at 1 uM by Kinomescan method relative to control.
The target of data set [11] is Dual specificity mitogen-activated protein kinase kinase 5 (Homo sapiens) (UniProt Q13163). The experiment in a line: Binding affinity to wild-type human partial length MEK5 (L98 to P448 residues) expressed in mammalian expression system assessed as residual binding level at 1 uM by Kinomescan method relative to control.
The target in data set [12] is Serine/threonine-protein kinase Nek5 (Homo sapiens) (UniProt Q6P3R8). As to the kind of experiment: Binding affinity to wild-type human partial length NEK5 (M1 to M279 residues) expressed in bacterial expression system assessed as residual binding level at 1 uM by Kinomescan method relative to control.
Data set [13] deals with Serine/threonine-protein kinase PAK 5 (Homo sapiens) (UniProt Q9P286). The experiment in a line: Binding affinity to wild-type human partial length PAK7 (Y400 to H719 residues) expressed in bacterial expression system assessed as residual binding level at 1 uM by Kinomescan method relative to control. The method in brief: (§2)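 KINOMEscan competition binding against a panel of 468 purified kinases/mutants, compound tested at 1 μM; readout is relative binding activity versus control.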

Data set [14] has as its target Phosphatidylinositol 4,5-bisphosphate 3-kinase catalytic subunit alpha isoform (Homo sapiens) (UniProt P42336). As to the kind of experiment: Binding affinity to wild-type human partial length PIK3CA (R108 to N1068 residues) expressed in mammalian expression system assessed as residual binding level at 1 uM by Kinomescan method relative to control.
The target of data set [15] is Phosphatidylinositol 4,5-bisphosphate 3-kinase catalytic subunit delta isoform (Homo sapiens) (UniProt O00329). The experiment in a line: Binding affinity to wild-type human partial length PIK3CD (R108 to Q1044 residues) expressed in mammalian expression system assessed as residual binding level at 1 uM by Kinomescan method relative to control.
Data set [16] addresses Phosphatidylinositol 4-phosphate 5-kinase type-1 gamma (Homo sapiens) (UniProt O60331). As to the kind of experiment: Binding affinity to wild-type human partial length PIP5K1C (M1 to T668 residues) expressed in mammalian expression system assessed as residual binding level at 1 uM by Kinomescan method relative to control. The method in brief: as §2
In data set [17] the target is Phosphatidylinositol 5-phosphate 4-kinase type-2 beta (Homo sapiens) (UniProt P78356). The experiment in a line: Binding affinity to wild-type human full length PIP5K2B (M1 to T416 residues) expressed in bacterial expression system assessed as residual binding level at 1 uM by Kinomescan method relative to control. Summed up:
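KINOMEscan competition binding against 468 purified kinases/mutants, test compound at 1 µM; residual binding relative to control.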

In data set [18] the target is Proto-oncogene tyrosine-protein kinase receptor Ret (Homo sapiens) (UniProt P07949). As to the kind of experiment: Binding affinity to wild-type human partial length RET (E713 to D1014 residues) expressed in bacterial expression system assessed as residual binding level at 1 uM by Kinomescan method relative to control.
The target of data set [19] is Ribosomal protein S6 kinase alpha-6 (Homo sapiens) (UniProt Q9UK32). The experiment in a line: Binding affinity to wild-type human partial length C-terminal RSK4 kinase domain 2 (I401 to Y711 residues) expressed in bacterial expression system assessed as residual binding level at 1 uM by Kinomescan method relative to control.
Another data set concerns Rattus norvegicus. As to the kind of experiment: Apparent volume of distribution in Sprague-Dawley rat at 10 mg/kg, po. Particulars: in vivo. Format: ADME, organism-based.
The subject of another data set is EOL1. The experiment in a line: Antitumor activity against human EOL-1 cells xenografted in nu/nu mouse assessed as tumor growth inhibition at 25 mg/kg/day, ip. Format: functional. The conditions noted are these: read-out: TGI. Summed up:
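Female nu/nu mice (6 weeks) given subcutaneous right-flank injection of 5 million EOL-1 cells in PBS/Matrigel 1:1. At 200–400 mm3 tumors, randomized to groups of 6 and dosed daily i.p. for 14 days at 25, 50 or 100 mg/kg/d in 0.5% methylcellulose/0.4% Tween80. Tumor volume = W²×L/2, measured daily.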

Sequence of Macrophage colony-stimulating factor 1 receptor (Homo sapiens) (P07333 whole entry, the tested form may be a part, canonical isoform): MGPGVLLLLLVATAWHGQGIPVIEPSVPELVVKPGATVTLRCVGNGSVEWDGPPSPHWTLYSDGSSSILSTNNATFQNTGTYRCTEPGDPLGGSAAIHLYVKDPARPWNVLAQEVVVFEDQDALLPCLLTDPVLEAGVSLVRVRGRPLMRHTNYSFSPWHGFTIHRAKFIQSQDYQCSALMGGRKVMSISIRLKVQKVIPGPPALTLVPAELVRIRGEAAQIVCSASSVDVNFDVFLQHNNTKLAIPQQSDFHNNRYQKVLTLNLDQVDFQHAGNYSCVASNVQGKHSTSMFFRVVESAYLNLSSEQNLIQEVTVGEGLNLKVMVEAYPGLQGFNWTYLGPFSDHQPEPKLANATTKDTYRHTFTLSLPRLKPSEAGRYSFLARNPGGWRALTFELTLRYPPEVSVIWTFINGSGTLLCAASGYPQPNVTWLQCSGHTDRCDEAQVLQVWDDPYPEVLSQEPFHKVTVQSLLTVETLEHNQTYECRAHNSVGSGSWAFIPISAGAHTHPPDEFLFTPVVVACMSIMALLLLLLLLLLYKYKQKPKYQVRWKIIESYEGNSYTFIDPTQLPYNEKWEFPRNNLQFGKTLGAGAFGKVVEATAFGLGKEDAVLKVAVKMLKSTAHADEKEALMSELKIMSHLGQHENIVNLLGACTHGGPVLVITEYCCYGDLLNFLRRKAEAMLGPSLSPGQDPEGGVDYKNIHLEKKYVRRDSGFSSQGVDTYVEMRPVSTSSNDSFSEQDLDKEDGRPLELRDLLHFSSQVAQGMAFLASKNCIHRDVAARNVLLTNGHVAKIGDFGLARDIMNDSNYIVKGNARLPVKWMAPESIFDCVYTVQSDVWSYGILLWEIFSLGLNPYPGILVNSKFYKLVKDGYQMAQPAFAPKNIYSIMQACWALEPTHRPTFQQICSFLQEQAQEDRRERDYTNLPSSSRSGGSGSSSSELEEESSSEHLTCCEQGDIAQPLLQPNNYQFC
Sequence of Inhibitor of nuclear factor kappa-B kinase subunit beta (Homo sapiens) (O14920 whole entry, the tested form may be a part): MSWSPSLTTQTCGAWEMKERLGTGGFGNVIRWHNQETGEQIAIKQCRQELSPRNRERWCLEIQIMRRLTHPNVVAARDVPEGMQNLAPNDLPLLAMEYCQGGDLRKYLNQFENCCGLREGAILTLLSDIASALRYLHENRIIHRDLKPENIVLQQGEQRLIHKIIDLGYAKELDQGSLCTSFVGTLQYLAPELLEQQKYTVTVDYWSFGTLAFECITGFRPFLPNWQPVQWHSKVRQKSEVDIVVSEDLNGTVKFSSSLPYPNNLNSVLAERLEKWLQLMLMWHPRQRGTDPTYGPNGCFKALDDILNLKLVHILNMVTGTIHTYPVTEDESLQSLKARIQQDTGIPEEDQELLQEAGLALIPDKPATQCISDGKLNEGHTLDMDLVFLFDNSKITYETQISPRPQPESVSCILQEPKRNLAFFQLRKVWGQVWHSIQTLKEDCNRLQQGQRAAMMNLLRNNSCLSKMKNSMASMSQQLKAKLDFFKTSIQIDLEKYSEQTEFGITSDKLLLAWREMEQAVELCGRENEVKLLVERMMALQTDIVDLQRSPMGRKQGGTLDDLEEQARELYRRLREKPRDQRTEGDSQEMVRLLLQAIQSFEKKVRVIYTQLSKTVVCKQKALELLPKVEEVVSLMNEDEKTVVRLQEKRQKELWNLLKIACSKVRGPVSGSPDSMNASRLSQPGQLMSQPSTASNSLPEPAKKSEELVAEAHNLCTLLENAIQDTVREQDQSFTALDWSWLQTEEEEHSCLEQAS
Sequence of Phosphatidylinositol 4,5-bisphosphate 3-kinase catalytic subunit delta isoform (Homo sapiens) (O00329 whole entry, the tested form may be a part, canonical isoform): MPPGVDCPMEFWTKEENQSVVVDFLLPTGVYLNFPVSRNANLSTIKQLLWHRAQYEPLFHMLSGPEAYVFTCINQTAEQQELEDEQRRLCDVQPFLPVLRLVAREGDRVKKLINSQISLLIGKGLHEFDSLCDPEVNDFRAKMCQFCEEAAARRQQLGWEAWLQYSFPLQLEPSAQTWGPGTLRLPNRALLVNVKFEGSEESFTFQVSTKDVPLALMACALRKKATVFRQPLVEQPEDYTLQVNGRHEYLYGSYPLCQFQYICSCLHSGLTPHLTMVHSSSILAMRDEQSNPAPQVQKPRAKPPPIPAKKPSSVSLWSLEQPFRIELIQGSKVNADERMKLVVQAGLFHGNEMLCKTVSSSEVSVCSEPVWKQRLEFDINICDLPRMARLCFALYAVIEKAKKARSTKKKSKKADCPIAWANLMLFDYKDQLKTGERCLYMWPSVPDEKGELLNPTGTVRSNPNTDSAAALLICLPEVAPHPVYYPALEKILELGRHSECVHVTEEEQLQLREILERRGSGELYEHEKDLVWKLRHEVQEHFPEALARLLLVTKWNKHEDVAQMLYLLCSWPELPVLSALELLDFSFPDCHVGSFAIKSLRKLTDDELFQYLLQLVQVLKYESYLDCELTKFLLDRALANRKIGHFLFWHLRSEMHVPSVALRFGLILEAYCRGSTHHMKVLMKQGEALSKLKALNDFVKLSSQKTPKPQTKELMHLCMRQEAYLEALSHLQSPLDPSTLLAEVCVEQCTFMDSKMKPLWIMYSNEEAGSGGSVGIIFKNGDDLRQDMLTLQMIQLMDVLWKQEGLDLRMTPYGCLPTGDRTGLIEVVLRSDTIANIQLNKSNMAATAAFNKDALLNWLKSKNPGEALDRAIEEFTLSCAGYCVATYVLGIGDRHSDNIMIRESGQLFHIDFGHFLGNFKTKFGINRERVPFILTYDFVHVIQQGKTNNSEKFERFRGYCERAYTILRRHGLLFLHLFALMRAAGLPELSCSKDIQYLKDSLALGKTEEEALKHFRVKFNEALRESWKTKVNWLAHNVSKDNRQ
Sequence of Casein kinase I isoform gamma-1 (Homo sapiens) (Q9HCP0 whole entry, looked up, the tested form may be a part, canonical isoform): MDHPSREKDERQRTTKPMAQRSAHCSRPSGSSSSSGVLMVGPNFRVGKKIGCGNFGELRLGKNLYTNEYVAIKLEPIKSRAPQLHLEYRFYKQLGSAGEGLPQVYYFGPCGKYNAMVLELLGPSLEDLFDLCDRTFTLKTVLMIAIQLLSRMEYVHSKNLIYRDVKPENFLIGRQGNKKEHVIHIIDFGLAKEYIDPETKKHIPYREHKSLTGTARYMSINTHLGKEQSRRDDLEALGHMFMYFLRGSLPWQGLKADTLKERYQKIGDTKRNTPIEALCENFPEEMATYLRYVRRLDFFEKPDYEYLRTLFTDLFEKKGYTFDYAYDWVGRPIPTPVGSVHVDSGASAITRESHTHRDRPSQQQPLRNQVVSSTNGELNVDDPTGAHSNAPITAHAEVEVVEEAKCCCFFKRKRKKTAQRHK
Sequence of Ribosomal protein S6 kinase alpha-6 (Homo sapiens) (Q9UK32 whole entry, the tested form may be a part): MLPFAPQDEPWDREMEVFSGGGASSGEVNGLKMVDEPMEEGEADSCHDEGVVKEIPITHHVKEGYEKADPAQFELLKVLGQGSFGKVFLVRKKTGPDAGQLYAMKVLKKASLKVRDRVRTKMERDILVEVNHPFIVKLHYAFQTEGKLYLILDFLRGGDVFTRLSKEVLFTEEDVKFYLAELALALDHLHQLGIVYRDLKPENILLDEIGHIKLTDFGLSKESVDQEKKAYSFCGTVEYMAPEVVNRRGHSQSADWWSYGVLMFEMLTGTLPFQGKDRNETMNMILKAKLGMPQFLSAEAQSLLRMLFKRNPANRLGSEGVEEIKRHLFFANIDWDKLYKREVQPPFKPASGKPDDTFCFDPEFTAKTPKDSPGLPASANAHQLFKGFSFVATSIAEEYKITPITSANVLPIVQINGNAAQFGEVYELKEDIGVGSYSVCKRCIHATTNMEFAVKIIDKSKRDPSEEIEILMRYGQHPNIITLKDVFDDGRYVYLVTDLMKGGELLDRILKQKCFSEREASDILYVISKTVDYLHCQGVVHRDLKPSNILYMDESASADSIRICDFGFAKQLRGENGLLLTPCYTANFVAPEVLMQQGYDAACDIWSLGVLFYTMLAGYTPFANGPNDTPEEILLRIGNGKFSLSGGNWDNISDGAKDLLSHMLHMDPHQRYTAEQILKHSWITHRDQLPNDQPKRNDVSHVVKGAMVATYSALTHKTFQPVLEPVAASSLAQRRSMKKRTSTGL
Sequence of Phosphatidylinositol 4-phosphate 5-kinase type-1 gamma (Homo sapiens) (O60331 whole entry, the tested form may be a part): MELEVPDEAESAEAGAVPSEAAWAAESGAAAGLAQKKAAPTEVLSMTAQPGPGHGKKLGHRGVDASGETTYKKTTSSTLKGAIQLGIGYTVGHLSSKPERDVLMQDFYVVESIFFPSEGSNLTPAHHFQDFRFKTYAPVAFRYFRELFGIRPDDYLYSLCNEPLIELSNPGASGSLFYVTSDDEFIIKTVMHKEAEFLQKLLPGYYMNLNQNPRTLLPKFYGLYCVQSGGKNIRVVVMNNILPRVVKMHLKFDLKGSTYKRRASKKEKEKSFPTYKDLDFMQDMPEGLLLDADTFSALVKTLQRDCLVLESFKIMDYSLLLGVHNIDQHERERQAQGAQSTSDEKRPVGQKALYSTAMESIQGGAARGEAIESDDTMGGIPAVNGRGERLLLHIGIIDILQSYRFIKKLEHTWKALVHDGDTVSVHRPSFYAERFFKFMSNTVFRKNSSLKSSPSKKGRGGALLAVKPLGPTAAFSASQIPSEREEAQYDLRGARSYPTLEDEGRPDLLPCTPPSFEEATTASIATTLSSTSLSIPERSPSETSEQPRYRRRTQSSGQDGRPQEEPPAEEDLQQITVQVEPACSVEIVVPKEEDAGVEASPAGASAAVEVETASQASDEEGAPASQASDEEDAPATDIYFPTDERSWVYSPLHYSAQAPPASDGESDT
Sequence of Dual specificity mitogen-activated protein kinase kinase 5 (Homo sapiens) (Q13163 whole entry, the tested form may be a part): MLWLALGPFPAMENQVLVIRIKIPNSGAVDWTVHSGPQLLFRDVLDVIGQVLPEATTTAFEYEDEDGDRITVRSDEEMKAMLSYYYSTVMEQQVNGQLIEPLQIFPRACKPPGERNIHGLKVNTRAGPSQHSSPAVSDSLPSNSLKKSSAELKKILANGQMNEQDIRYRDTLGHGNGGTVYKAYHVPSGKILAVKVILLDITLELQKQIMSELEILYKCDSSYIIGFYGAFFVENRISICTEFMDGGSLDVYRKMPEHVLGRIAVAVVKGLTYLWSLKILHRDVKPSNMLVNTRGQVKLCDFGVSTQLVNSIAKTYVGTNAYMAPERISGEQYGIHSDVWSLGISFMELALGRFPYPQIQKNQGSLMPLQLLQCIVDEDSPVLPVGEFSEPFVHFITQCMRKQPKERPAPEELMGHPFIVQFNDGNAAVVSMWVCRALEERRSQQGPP

Consider `Cc1ccc(NC(=O)c2ccc(CN(CCN(C)C)C(=O)c3cccnc3)cc2)cc1Nc1nccc(-c2cccnc2)n1`, for which the Activity in [1] came out at 79%; in data set [2] it was 95%; in data set [3], 100%; in [4], 100%; in data set [5], 90%; in [6], 71%. Besides, the Activity was 96% in [7]; 100% in [8]; 100% in data set [9]; 86% in data set [10]; 100% in data set [11]; 99% in [12]. Also, the Activity in [13] was 92%; in [14] it was 100%; in data set [15], 100%; in [16], 83%; in data set [17] it was 83%; in data set [18], 80%. Further, the Activity in [19] was 100%. In the data set with Rattus norvegicus, the Vz is 256.181 L/kg. Besides, the inhibition in vivo at 25 mg/kg/day with EOL1 turned out to be 71.5%.
